The target in the experiment is Amyloid-beta precursor protein (Homo sapiens) (UniProt P05067). The experiment is described as follows: Induction of HFIP-pretreated amyloid beta (1 to 42) (unknown origin) disaggregation after 48 hrs by silver staining-based SDS-PAGE analysis. The method, boiled down: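 Aβ aggregates were incubated with compound for 48 h, with congo red as positive control. Size distribution (monomer, dimer, trimer, high-molecular-weight species) was analysed by SDS-PAGE with silver staining at the start and at the end of incubation.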

Activity calls are given as the source filed them. The rule behind the calls is not given here.

The values below come from ChEMBL document CHEMBL4028909, “Discovery of an Orally Bioavailable Benzofuran Analogue That Serves as a β-Amyloid Aggregation Inhibitor for the Potential Treatment of Alzheimer's Disease” (J Med Chem, 2018).

Chain of Amyloid-beta precursor protein (Homo sapiens) (P05067 whole entry): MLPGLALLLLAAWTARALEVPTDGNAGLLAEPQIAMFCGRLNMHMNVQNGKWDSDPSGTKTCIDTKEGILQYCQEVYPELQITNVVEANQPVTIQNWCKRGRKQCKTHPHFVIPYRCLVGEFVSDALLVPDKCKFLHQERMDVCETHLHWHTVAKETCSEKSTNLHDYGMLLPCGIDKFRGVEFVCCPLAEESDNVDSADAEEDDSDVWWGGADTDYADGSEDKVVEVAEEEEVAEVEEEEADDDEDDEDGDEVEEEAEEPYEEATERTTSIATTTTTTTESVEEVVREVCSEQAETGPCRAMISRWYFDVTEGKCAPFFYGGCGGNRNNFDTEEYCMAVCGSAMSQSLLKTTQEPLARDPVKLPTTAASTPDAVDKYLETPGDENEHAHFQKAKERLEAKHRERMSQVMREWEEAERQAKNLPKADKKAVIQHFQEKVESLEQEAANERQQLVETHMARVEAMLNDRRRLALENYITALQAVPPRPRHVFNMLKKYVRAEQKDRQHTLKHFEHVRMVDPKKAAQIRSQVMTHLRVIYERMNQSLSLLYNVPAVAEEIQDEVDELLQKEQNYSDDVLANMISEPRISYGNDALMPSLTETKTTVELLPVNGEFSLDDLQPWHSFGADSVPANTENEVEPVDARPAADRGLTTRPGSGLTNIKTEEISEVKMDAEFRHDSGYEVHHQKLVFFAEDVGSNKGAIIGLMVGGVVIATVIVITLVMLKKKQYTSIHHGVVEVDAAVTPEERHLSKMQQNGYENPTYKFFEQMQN

As for `Nc1c(/N=N/c2ccc(-c3ccc(/N=N/c4cc(S(=O)(=O)O)c5ccccc5c4N)cc3)cc2)cc(S(=O)(=O)O)c2ccccc12`, the outcome was Active.
